Consider 3 compounds from paper PMC2699564 (Journal of medicinal chemistry, 2009).

One series deals with RIF tumor. Nature of the series: microPET imaging, RUV and relative tumor activity, RIF tumor. Type of series: in vivo.
In series [1] the test system is RIF tumors. Description: In vivo biodistribution of ^124I-labeled compounds. On the set-up: species or system C3H mice. The note with it: for tumor uptake compared among compounds 1-3 / tumor uptake: RIF tumor; for tumor uptake compared among compounds 1-3 / liver and spleen uptake compared among compounds 1-3: 24-96 h post injection; for tumor uptake: ^124I-labeled, i.v.; for liver and spleen uptake compared among compounds 1-3: C3H mice. In outline: (§1)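 ¹²⁴I-labeled test compound (radiochemical purity >95%, in saline with 10% ethanol) given via tail vein at 15–200 μCi; 3–4 mice per compound/time point. Sacrificed at 24, 48, 72 and 96 h. Blood, tumor, heart, liver, spleen, kidney, lung, muscle, gut and stomach removed and weighed. Activity measured by gamma well counter; uptake expressed as %ID/g; mean of 3 or 4 mice.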

Another series concerns Colon-26 tumor. Description: microPET imaging, RUV and relative tumor activity, Colon-26 tumor. It counts as in vivo.
A further series relates to Colon-26 tumors. Nature of the series: In vivo biodistribution of ^124I-labeled 1. Details: species or system BALB/c mice. The note with it: for tumor uptake: Colon-26 tumor, ^124I-labeled, i.v. The essentials:
as §1

Series [2] concerns RIF tumors. Description: In vivo PDT efficacy. Details: species or system C3H mice. Particulars: for tumor free mice (tumor cure) / tumor free mice (tumor cure) at day 60: 665 nm, 135 J/cm^2, 75 mW/cm^2 at 24 h post-injection, five mice/group; for toxicity (deaths post PDT): 135 J/cm^2, five mice/group. The essentials:
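Female C3H/HeJ mice received 2×10^5 RIF cells intradermally in HBSS lacking Ca²⁺/Mg²⁺. At 4–5 mm tumors, hair was removed and test compound given i.v. the day before light, at 0.5, 1.0 or 1.5 μmol/kg, five mice/group. At 24 h, mice were restrained unanaesthetised and tumor irradiated with dye laser at 665 nm: 1 cm², 75 mW/cm², 135 J/cm², 30 min. Mice were watched daily for weight loss, scabbing and regrowth; V = (L × W²)/2. Sacrificed at 400 mm³; cured if no regrowth by day 60.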

The test system of a further series is Colon-26 cells. Nature of the series: In vitro cell uptake, Colon-26 cells. It counts as cell-based.
The next series deals with RIF cells. Description: In vitro cell uptake by fluorescence, RIF cells. Type of series: cell-based. The essentials: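 RIF cells incubated with test compound; cellular uptake read by fluorescence at 3 and 24 h post-incubation.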
The subject of series [3] is radiation-induce fibrosarcoma (RIF) cells. Nature of the series: In vitro photosensitizing efficacy. Particulars: 24 h incubation, 0.25 μM (Figure 8), light 0-4 J/cm^2, MTT. It counts as cell-based.

Consider `CCC1=C(C)c2cc3[nH]c(cc4nc(c5c6[nH]c(cc1n2)c(C)c6C(=O)C5)[C@@H](CCC(=O)OC)[C@@H]4C)c(C)c3C(C)OCc1cccc([124I])c1` (some centres unmarked) [Compound 1, 3-{1′-(m-iodobenzyloxy)ethyl}pyropheophorbide-a methyl ester], for which the “relative tumor activity (tumor activity to whole body activity in image)” value in the series with RIF tumor (RIF tumor, ^124I-1 about constant over three scans in 3 days) is roughly 0.035. The “time of best tumor contrast in PET images” value in the series with RIF tumor (both tumor models (RIF and Colon-26), post injection) worked out at 72 h. In the series with RIF tumors [1], the “tumor uptake compared among compounds 1-3” value was “highest tumor uptake value at 24 and 48 hrs time points”. Also, the tumor uptake is recorded as 4.1 %ID/g in the series on RIF tumors [1] (24 h post injection); 2.1 %ID/g in the series with RIF tumors [1] (48 h post injection); 0.8 %ID/g in the series on RIF tumors [1] (72 h post injection); 0.6 %ID/g in the series on RIF tumors [1] (96 h post injection); 4.6 %ID/g with Colon-26 tumors (24 h post injection); 4.4 %ID/g with Colon-26 tumors (48 h post injection). Besides, the results for the tumor uptake in the series with Colon-26 tumors (72 h post injection) and with Colon-26 tumors (96 h post injection) were 2.5 %ID/g and 2.0 %ID/g, respectively. Further, in the series with Colon-26 tumor (24-96 h), the “relative tumor activity over time” value is “increasing relative quantity of activity in the tumor”. For the same compound, the “relative uptake value (RUV) compared with RIF tumor” value in the series with Colon-26 tumor (after 48 hours of injection) is on record as “higher RUV values than RIF tumor”. The “tumor uptake in Colo-26 relative to RIF” value with Colon-26 tumors (72 h post injection) and with Colon-26 tumors (96 h post injection) was 3 fold in each case. Besides, the “blood uptake, BALB/c vs C3H mice” value in the series with Colon-26 tumors (^124I-labeled 1) was “slightly higher blood uptake in BALB/c mice than C3H mice”. Moreover, the “uptake in other organs, BALB/c vs C3H mice” value with Colon-26 tumors (^124I-labeled 1) is reported as “lower uptake in BALB/c mice than the C3H mice”. For the same compound, the “tumor free mice (tumor cure)” value in the series with RIF tumors [2] (1.00 μmole/kg i.v.) is given as “one out of five mice was tumor free”. The “tumor free mice (tumor cure) at day 60” value in the series on RIF tumors [2] (1.5 μmol/kg i.v.) is given as “four out of five mice were tumor free”.

In the case of `CCC1=C(C)c2cc3[nH]c(cc4nc(c5c6[nH]c(cc1n2)c(C)c6C(=O)C5)[C@@H](CCC(=O)N[C@@H]1[C@@H](O)[C@H](O)[C@@H](CO)O[C@H]1O)[C@@H]4C)c(C)c3C(C)OCc1cccc([124I])c1` (some centres unmarked) [Compound 2, 3-{1′-(m-iodobenzyloxy)ethyl}-17[2]-(2-amino-2-deoxy)glucosamide-pyropheo phorbide-a], in the series with Colon-26 cells, the “cell uptake compared to compound 1” value is “higher uptake”. The “cell uptake compared to compound 1” value in the series on RIF cells is listed as “higher uptake”. Also, in the series on RIF tumors [1], the “liver and spleen uptake compared among compounds 1-3” value was “lower spleen and liver uptake than 3 but higher than that of 1”; the “tumor uptake compared among compounds 1-3” value was “least tumor uptake among all compounds at all time points”. In the series on RIF tumors [2] (0.50 μmole/kg i.v.), the “tumor free mice (tumor cure)” value is recorded as “one out of five mice was tumor free”. In addition, the “tumor free mice (tumor cure)” value in the series on RIF tumors [2] (1.00 μmole/kg i.v.) was “two out of five mice were tumor free”. In the series with RIF tumors [2] (1.5 μmol/kg i.v.), the “toxicity (deaths post PDT)” value is given as “two mice died within 24 h post PDT” and the “tumor free mice (tumor cure) at day 60” value was “two out of remaining three mice were tumor free”. For the same compound, the “in vitro PDT efficacy compared to 1” value in series [3] was “more effective than the corresponding non-carbohydrate analog 1”.

As for `CCC1=C(C)c2cc3[nH]c(cc4nc(c5c6[nH]c(cc1n2)c(C)c6C(=O)C5)[C@@H](CCC(=O)N[C@@H]1O[C@H](CO)[C@H](O)[C@H](O)[C@H]1O)[C@@H]4C)c(C)c3C(C)OCc1cccc([124I])c1` (some centres unmarked) [Compound 3, {1′-(m-iodobenzyloxy)ethyl}-17[2]-(1-amino-1-deoxy)galactosamide-pyro pheophorbide-a], the “cell uptake compared to compound 1” value with Colon-26 cells and with RIF cells was “higher uptake” throughout. Besides, in the series on RIF tumors [1], the “liver and spleen uptake compared among compounds 1-3” value was “considerably higher liver and spleen uptake at all time points”. Besides, the “tumor uptake compared among compounds 1-3” value with RIF tumors [1] was “higher uptake values at the 72 and 96 hrs time points”. Also, the “toxicity (deaths post PDT)” value was “all five mice died within 24h post PDT” in the series on RIF tumors [2] (1.00 μmole/kg i.v.) and “all five mice died within 24 h post light treatment” with RIF tumors [2] (1.5 μmol/kg i.v.). Also, in series [3], the “in vitro PDT efficacy compared to 1” value was “more effective than the corresponding non-carbohydrate analog 1”.
